A selection: hits, their analogues and other compounds. The true share with any hit is near 2.5%.
E coli Lon inh – inhibitors of E. coli Lon protease; hit rate 0.42% among 360,000; inhibition, % at 7.94 µM; purified E. coli Lon protease, fluorescence polarization; P0A9M0; in the data active means inhibition above about 13%, passing the limit was not always enough
TDP2 inh – blocks human TDP2 phosphodiesterase activity; inhibition, % at 12.8 µM; O95551; recombinant TDP2, T5PNP hydrolysis, p-nitrophenol absorbance 415 nm; hit rate 0.34% among 370,000;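 active means inhibition above the mean of all tested compounds plus 3 SD, set per campaign, cut at about 25% in these data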
Target sequence (O95551 whole entry, looked up): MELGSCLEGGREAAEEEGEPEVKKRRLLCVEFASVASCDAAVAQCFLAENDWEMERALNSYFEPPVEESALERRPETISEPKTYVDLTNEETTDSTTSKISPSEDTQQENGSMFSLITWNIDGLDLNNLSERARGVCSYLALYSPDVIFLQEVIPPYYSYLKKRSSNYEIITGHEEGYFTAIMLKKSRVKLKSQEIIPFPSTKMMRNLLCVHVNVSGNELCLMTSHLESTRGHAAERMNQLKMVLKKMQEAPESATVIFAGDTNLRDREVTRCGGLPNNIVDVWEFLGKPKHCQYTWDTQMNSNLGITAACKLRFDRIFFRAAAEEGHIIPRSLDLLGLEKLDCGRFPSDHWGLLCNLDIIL
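Test system: human TDP2 enzyme; Input: 120 nM TDP2 per well; Buffer or medium: Mg2+-containing Tris-HCl buffer, pH 7.5; Reagent: 5 mM T5PNP; Dosing: 12.8 µM single point, 1% DMSO; Incubation: reaction 2 h, 37 °C; Detection: p-Nitrophenol epi absorbance; Read-out: % inhibition relative to enzyme-containing and enzyme-free wells; Replicates: single well per compound.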
PAD4 FP inh – PAD4 (human) enzyme inhibition; Q9UM07; recombinant PAD4, RCA probe fluorescence polarization; inhibition, % at 6.36 µM; hit rate 0.41% among 330,000;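 active means percent inhibition above a cutoff equal to the mean of all tested compounds plus 3 SD, cut at about 15% in these data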
GSTO1 inh – GSTO1 inhibition, counter-screen for RBBP9 inhibitors; P78417; recombinant GSTO1, activity-based probe fluorescence polarization; inhibition, % at 5.96 µM; hit rate 1.1% among 300,000; AID 1974;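 active means inhibition above the campaign mean inhibition plus 3 SD, cut at about 35% in these data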
Target sequence (P78417 whole entry, looked up): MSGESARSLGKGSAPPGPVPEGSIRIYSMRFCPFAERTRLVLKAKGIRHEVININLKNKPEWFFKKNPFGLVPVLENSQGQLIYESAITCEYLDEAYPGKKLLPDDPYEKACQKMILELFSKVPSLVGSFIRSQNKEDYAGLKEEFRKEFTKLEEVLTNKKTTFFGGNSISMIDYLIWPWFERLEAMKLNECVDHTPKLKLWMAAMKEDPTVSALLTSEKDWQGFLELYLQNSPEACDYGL
PRMT1 inh – PRMT1 (human) inhibition, primary screen. Q99873. recombinant PRMT1, activity-based probe fluorescence polarization. inhibition, % at 2.79 µM. hit rate 1.3% among 370,000. AID 652257;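 active means inhibition above about 21% made by adding two undisclosed values, limit read from the data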
GSTO1 inh conf – confirmation of human GSTO1 inhibitors. shares compounds with GSTO1 inh. recombinant GSTO1, probe fluorescence polarization. inhibition, % at 5.96 µM. hit rate 54% among 2,400. AID 2176;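 active means inhibition above the primary screen's cutoff, its mean inhibition plus 3 SD, cut at about 35% in these data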;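 further: loss of polarization as inhibitors block binding of rhodamine sulfonate ester activity probe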
PAD4 FP conf – confirmation of human PAD4 inhibitors; shares compounds with PAD4 FP inh; recombinant PAD4, RCA probe fluorescence polarization; hit rate 28% among 1,200; inhibition, % at 6.36 µM;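 active means mean inhibition across replicates above the hit cutoff set by the earlier primary screen, cut at about 15% in these data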;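 further: inhibitors block active-site labeling by the probe so polarization falls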
A number is an active result; n = inactive; x = no result shown; + = active, no number.

SMILES | E coli Lon inh | TDP2 inh | PAD4 FP inh | GSTO1 inh | PRMT1 inh | GSTO1 inh conf | PAD4 FP conf
Oc1ccc(C=Nc2ccc(N3CCOCC3)cc2)c(O)c1 | n | n | n | n | n | x | x
COc1ccc(S(=O)(=O)/N=C2\C=C(Nc3ccc(O)cc3)C(=O)c3ccccc32)cc1 | n | 66.9 | 61.7 | 94.5 | n | 89.3 | 57.5
Cc1ccc2nc(C)cc(C(=O)OCC(=O)c3ccc(Cl)c([N+](=O)[O-])c3)c2c1 | n | n | n | n | n | x | x
CCOC(=O)[C@@]12CN(C(=O)OC(C)(C)C)CC=C1N(Cc1ccc(OC)cc1)C(=O)[C@H]2CC(=O)NCCCCc1ccccc1 | x | n | x | x | n | x | x
COCCCNc1c2c3c(cccc3[nH]c1=O)C(=O)c1ccccc1-2 | n | n | 135.0 | 79.5 | + | 91.6 | 151.3
CC(=O)Nc1ccc(NC2=C/C(=N/S(=O)(=O)c3cccs3)c3ccccc3C2=O)cc1 | n | 77.0 | 64.5 | 87.4 | n | 86.2 | 44.7
COC(=O)c1cn(-c2ccc3c(c2)[C@@]2(CC(=O)N(C)C2c2ccccc2)C(=O)N3CC(C)C)nn1 (stereo partly specified) | x | n | x | x | n | x | x
COc1ccc(OC)c(NC(=O)Nc2ccc(O)c3ccccc23)c1 | n | n | 23.2 | 61.4 | n | n | n
COc1ccc(-n2cc(COC(=O)NCCc3c[nH]c4ccccc34)nn2)cc1 | x | n | x | x | n | x | x
O=C(O)c1ccc(S(=O)(=O)/N=C2\C=C(Nc3ccccc3F)C(=O)c3ccccc32)cc1 | n | 89.1 | 66.8 | 90.8 | n | 92.6 | 64.6
CCn1c(-c2ccccc2)c(C(=O)CCl)c2ccccc21 | n | n | 21.0 | 60.5 | n | 76.0 | 41.6
CCc1ccc(OCC(=O)N/N=C2\CC(=O)c3ccccc32)cc1 | n | x | 24.6 | 61.2 | x | n | n
CCOCCOC(=O)C1=C(C)Nc2ccc(C)cc2S1 | n | n | n | n | n | x | x
O=c1nc(N2CCCCC2)nc(Nc2ccccc2)[nH]1 | n | n | n | n | n | x | x
COCCn1c(N)c(C(=O)NCC2CCCO2)c2nc3ccccc3nc21 (stereo unspecified) | n | n | 76.1 | 102.2 | n | n | n
O=C1C(Cl)=C(NCc2cccnc2)C(=O)c2ccccc21 | n | n | 21.4 | 76.8 | n | 57.0 | n
COc1cccc(NC(=S)NC(=O)c2cccnc2)c1 | n | n | n | n | n | x | x
CN(C)c1ccc(N=Cc2cccn2C)cc1 | n | 25.2 | 25.1 | 82.9 | n | n | n
COc1cc(C)ccc1OCc1cc(C(=O)N(C)CCCN2CCOCC2)no1 | n | n | n | n | n | x | x
c1ccc(CN2CCC3CC2c2c3cccc2N2CCOCC2)cc1 (stereo unspecified) | n | n | x | x | n | x | x
C/C=C/Cn1c(SCc2ccc(C)cc2)nc2c1c(=O)[nH]c(=O)n2C | n | n | n | n | n | x | x
COc1ccc(OC)c(N)c1 | n | n | 38.4 | 45.5 | n | n | n
COC(=O)[C@@H](C)NC(=O)C(Cc1ccc2c(c1)OCO2)NC(C)=O (stereo partly specified) | x | n | x | x | n | x | x
CC1=CC(C)(C)N2C(=O)C(=Nc3ccc(O)cc3)c3cccc1c32 | n | n | 25.6 | 96.8 | n | n | n
O=[N+]([O-])c1cc(Cc2ccccc2)cc(C=Nc2ccc(N3CCOCC3)cc2)c1O | n | x | 24.4 | 68.7 | x | n | n
SMILES | E coli Lon inh | TDP2 inh | PAD4 FP inh | GSTO1 inh | PRMT1 inh | GSTO1 inh conf | PAD4 FP conf
C/C(=N\NC(=O)CSc1nnc(-c2ccccc2)n1-c1ccc(C)cc1)c1ccc(-c2ccccc2)cc1 | x | n | x | x | n | x | x
C[n+]1c2n(c3ccccc31)N=C(c1ccc(-c3ccccc3)cc1)CS2 | n | n | n | n | n | x | x
O=C(CC1Nc2cccc3cccc(c23)NC1=O)Nc1ccccc1 (stereo unspecified) | n | n | 25.2 | 37.6 | n | n | n
C#CCNC(=O)CSCc1nc(-c2ccc(OCC)cc2)oc1C | x | n | x | x | n | x | x
O=C(Nc1ccccc1)Nc1ccc(O)c2ccccc12 | x | x | 23.8 | 47.0 | x | 37.9 | n
O=C(O)c1cccc(-n2cccc2/C=C2/NC(=O)N(c3cccc(Cl)c3)C2=O)c1 | n | n | n | n | n | x | x
CCOc1ccc(C2OC34CCCCC3C(C#N)(C#N)C2(C#N)C(=N)O4)cc1OC (stereo unspecified) | 34.3 | x | 34.5 | 39.3 | x | n | 18.1
Cc1cc(C)c(S(=O)(=O)/N=C2/C=C(Sc3ncn[nH]3)C(=O)c3ccccc32)cc1C | n | 66.5 | 29.9 | 84.4 | 81.3 | 86.7 | n
O=C(O)/C=C\C(=O)Nc1ccc(N2CCN(c3ccc(F)cc3)CC2)cc1 | n | n | 23.7 | 58.5 | n | n | n
Nc1ccc(O)c2c1C(=O)c1ccccc1C2=O | n | n | 48.7 | 49.1 | n | 37.2 | 41.0
COc1cc(NC(=O)c2ccccc2)c(OC)cc1NC(=O)CSc1[nH]c(=O)cc(C)c1C#N | n | n | n | n | n | x | x
Cc1cc(NS(=O)(=O)c2ccc(NC(=O)Cc3ccc(Cl)c(F)c3)cc2)no1 | x | n | x | x | n | x | x
CC(C)(C)c1ccc(-c2cn(C[C@H](Cc3ccccc3)n3c(=O)c4ccccc4n3Cc3ccco3)nn2)cc1 | x | n | x | x | n | x | x
Cc1[nH][nH]c(=O)c1C(c1c(C)[nH][nH]c1=O)c1cn(Cc2ccc(F)cc2)c2ccccc12 | n | x | 24.1 | 56.3 | x | n | n
COCC(=O)N(Cc1nc2ccccc2c(=O)[nH]1)Cc1cccs1 | n | n | n | n | n | x | x
Cc1cc(C(=O)OCC(=O)N2CCCCCC2)ccc1[N+](=O)[O-] | n | n | n | x | n | x | x
N#Cc1cc(Cl)c(N2CCOCC2)cc1C#N | n | n | n | n | n | x | x
CC1(C)Nc2ccc(O)cc2-c2c1ssc2=S | n | n | 41.1 | 63.0 | 22.1 | n | 17.5
COc1ccc(C(=O)c2c(C(F)(F)F)oc3c2C(=O)c2ccccc2C3=O)cc1 | n | x | 30.3 | 63.2 | x | 65.7 | 22.1
Cc1ccc(S(=O)(=O)Nc2cc(Cl)c(O)c3ncccc23)cc1 | n | n | 36.3 | 61.3 | n | n | n
O=C(c1ccc(F)cc1F)N(Cc1ccccn1)CC1CCCO1 (stereo unspecified) | x | n | x | x | n | x | x
COc1ccccc1CCNC(=O)c1c(N)[nH]c(C(=O)c2ccccc2)c1-c1ccc(Br)cc1 | n | n | x | x | n | x | x
O=C(CCl)N1CCN(C(=O)C2COc3ccccc3O2)CC1 (stereo unspecified) | n | n | n | x | n | x | x
CN(C)c1ccc(N/C=C/C(=O)c2ccccc2)cc1 | n | n | 17.3 | 61.8 | 22.1 | n | n
COC(=O)[C@H](C(C)C)N1Cc2nnn(CC3CCCCC3)c2-c2cc(F)ccc2S1(=O)=O | x | n | x | x | n | x | x
Oc1c(Br)cc(Br)cc1C=Nc1cccc2ncccc12 | n | n | 37.4 | 73.4 | n | n | n
CC(C)(C)OC(=O)NCCc1ccccc1/C=C/S(=O)(=O)NCc1ccccc1 | x | n | x | x | n | x | x
CCOc1ccc(S(=O)(=O)Nc2cc(Sc3ncn[nH]3)c3oc(=O)sc3c2)cc1 | x | x | 18.5 | 47.2 | x | n | n
CCO/C(C)=N/Oc1cncnc1 | n | n | x | x | n | x | x

Screening data as filed in PubChem BioAssay.
